From ChEMBL document CHEMBL3621084, “Discovery of 2-Pyridinone Aminals: A Prodrug Strategy to Advance a Second Generation of HIV-1 Integrase Strand Transfer Inhibitors” (J Med Chem, 2015)
Values after ≈ are worked out from the molar mass of the structure shown.

Key:
[1] = Intrinsic clearance in human hepatocytes at 1 uM by LC-MS/MS method; type: ADME, cell-based, Hepatocyte; details: read-out: CLH
[2] = system: Human immunodeficiency virus 1; assay: Resistance index, ratio of IC50 for antiviral activity against HIV1 expressing integrase Q148R mutant to IC50 for antiviral activity against HIV1 expressing wild type integrase; type: functional
Summary of the method: (§1)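 Fold shift computed as the inflection point (IP) against mutant HIV-1 divided by the IP against wild-type virus. Both IPs come from a kinetic HIV replication (viral kinetics) potency assay run in 50% normal human serum (NHS).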

[3] = Oral bioavailability in dog; type: ADME, organism-based, Canis lupus familiaris; details: in vivo
[4] = system: Human immunodeficiency virus 1; assay: Resistance index, ratio of IC50 for antiviral activity against HIV1 expressing integrase Y143R mutant to IC50 for antiviral activity against HIV1 expressing wild type integrase; type: functional; summary of the method: as §1
[5] = Oral bioavailability in rat; type: ADME, organism-based; details: in vivo
[6] = system: Human immunodeficiency virus 1; assay: Resistance index, ratio of IC50 for antiviral activity against HIV1 expressing integrase E92Q mutant to IC50 for antiviral activity against HIV1 expressing wild type integrase; type: functional; summary of the method: as §1
[7] = system: Human immunodeficiency virus 1; assay: Antiviral activity against HIV1 infected in human MT4 cells expressing GFP incubated for 48 to 72 hrs in absence of 50% normal human serum by multiple round viral replication kinetics assay; type: functional
[8] = Plasma clearance in dog; type: ADME, organism-based, Canis lupus familiaris
[9] = system: Human immunodeficiency virus 1; assay: Antiviral activity against HIV1 infected in human MT4 cells expressing GFP incubated for 48 to 72 hrs in presence of 50% normal human serum by multiple round viral replication kinetics assay; type: functional
[10] = Plasma clearance in rat; type: ADME, organism-based
Canis familiaris [11] = assay: (§2) AUC (0 to infinity) in beagle dog at 2 mg/kg, po by LC-MS/MS method; type: ADME, organism-based, Canis lupus familiaris; parameters: dose 2 mg/kg, route oral, time infinity; details: in vivo
Canis familiaris [12] = assay: (§3) Oral bioavailability in beagle dog at 2 mg/kg by LC-MS/MS method; type: ADME, organism-based, Canis lupus familiaris; details: in vivo
[13] = Oral bioavailability in Wistar-Hanover rat at 2 mg/kg by LC-MS/MS method; type: ADME, organism-based; details: in vivo
[14] = Volume of distribution at steady state in beagle dog at 0.5 mg/kg, iv by LC-MS/MS method; type: ADME, organism-based, Canis lupus familiaris; details: in vivo, read-out: Vdss
[15] = Plasma clearance in Wistar-Hanover rat at 0.2 mg/kg, iv by LC-MS/MS method; type: ADME, organism-based
[16] = Volume of distribution at steady state in Wistar-Hanover rat at 0.2 mg/kg, iv by LC-MS/MS method; type: ADME, organism-based; details: in vivo, read-out: Vdss
[17] = AUC (0 to infinity) in Wistar-Hanover rat at 2 mg/kg, po by LC-MS/MS method; type: ADME, organism-based; parameters: dose 2 mg/kg, route oral, time infinity; details: in vivo
[18] = Half life in Wistar-Hanover rat at 0.2 mg/kg, iv by LC-MS/MS method; details: in vivo
[19] = Half life in beagle dog at 0.5 mg/kg, iv by LC-MS/MS method; details: in vivo
[20] = Solubility in FaSSiF at pH 6.5 at room temperature incubated for 4 hrs; type: physicochemical
[21] = as §2; type: ADME, organism-based, Canis lupus familiaris; parameters: dose 2 mg/kg, route oral, time infinity; details: beagle, in vivo
[22] = as §3; type: ADME, organism-based, Canis lupus familiaris; details: beagle, in vivo
[23] = Protein binding in human plasma at 2.5 uM incubated for 4 hrs by LC-MS/MS detection based equilibrium dialysis method; type: ADME, cell-free; details: read-out: PPB (converted)
[24] = Permeability in MDCK2 cells at 1 uM incubated for 3 hrs by LC-MS/MS method; type: ADME, cell-based, Canis lupus familiaris, MDCK-II; details: dog, MDCK; read-out: permeability
Cytochrome P450 3A4 = Cytochrome P450 3A4 (Homo sapiens, UniProt P08684); assay: Time dependent inhibition of CYP3A4 (unknown origin); type: ADME
Cytochrome P450 3A4, sequence (P08684 whole entry): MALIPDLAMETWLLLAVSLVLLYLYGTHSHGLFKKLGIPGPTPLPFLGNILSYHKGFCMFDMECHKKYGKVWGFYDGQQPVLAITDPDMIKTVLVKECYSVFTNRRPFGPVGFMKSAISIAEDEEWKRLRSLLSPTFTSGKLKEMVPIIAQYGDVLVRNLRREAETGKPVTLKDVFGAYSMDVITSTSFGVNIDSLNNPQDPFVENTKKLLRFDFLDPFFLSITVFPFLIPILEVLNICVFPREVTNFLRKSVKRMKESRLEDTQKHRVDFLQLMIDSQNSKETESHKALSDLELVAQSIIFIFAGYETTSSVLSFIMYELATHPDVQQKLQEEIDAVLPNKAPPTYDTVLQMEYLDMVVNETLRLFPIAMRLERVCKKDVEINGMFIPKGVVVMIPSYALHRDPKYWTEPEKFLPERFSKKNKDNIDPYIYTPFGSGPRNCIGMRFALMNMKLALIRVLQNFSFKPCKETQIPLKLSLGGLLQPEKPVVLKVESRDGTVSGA

[25] = Solubility in SGF at pH 1.8 at room temperature incubated for 4 hrs; type: physicochemical
[26] = Permeability in LLC-PK1 cells at 1 uM incubated for 3 hrs by LC-MS/MS method; type: ADME, cell-based, Sus scrofa; details: pig, read-out: permeability
Canis familiaris [27] = assay: AUC (0 to infinity) in beagle dog assessed as (1R,2R,5S)-8'-(3-chloro-4-fluorobenzyl)-6'-hydroxy-2'-((S)-2-hydroxypropyl)-9',10'-dihydro-1'H-spiro[bicyclo[3.1.0]hexane-2,3'-imidazo[5,1-a][2,6]naphthyridine]-1',5',7'(2'H,8'H)-trione level at 2 mg/kg, po by LC-MS/MS method; type: ADME, organism-based, Canis lupus familiaris; parameters: dose 2 mg/kg, time infinity, route oral; details: in vivo
Summary of the method: (§4)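 Oral rising-dose studies were run in beagle dogs with prodrugs, at doses normalized to account for the promoiety so that they give the actual parent dose administered. The read-out was plasma exposure (AUC) of the parent compound.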

[28] = Plasma clearance in beagle dog at 0.5 mg/kg, iv by LC-MS/MS method; type: ADME, organism-based, Canis lupus familiaris
[29] = Protein binding in beagle dog plasma at 2.5 uM incubated for 4 hrs by LC-MS/MS detection based equilibrium dialysis method; type: ADME, cell-free, Canis lupus familiaris; details: read-out: PPB (converted)
Canis familiaris [30] = assay: AUC (0 to infinity) in beagle dog assessed as c(1R,2S,5R)-8'-(3-chloro-4-fluorobenzyl)-6'-hydroxy-1-(hydroxymethyl)-2'-methyl-9',10'-dihydro-1'H-spiro[bicyclo[3.1.0]hexane-2,3'-imidazo[5,1-a][2,6]naphthyridine]-1',5',7'(2'H,8'H)-trione evel at 2 mg/kg, po by LC-MS/MS method; type: ADME, organism-based, Canis lupus familiaris; parameters: dose 2 mg/kg, route oral, time infinity; details: in vivo; summary of the method: as §4
[31] = AUC (0 to infinity) in beagle dog at 1 mg/kg, po by LC-MS/MS method; type: ADME, organism-based, Canis lupus familiaris; parameters: dose 1 mg/kg, route oral, time infinity; details: in vivo
[32] = Half life in beagle dog at 0.5 mg/kg, iv by LC-MS/MS method; details: in vivo; remark: listed apart in the source
[33] = Oral bioavailability in beagle dog at 1 mg/kg by LC-MS/MS method; type: ADME, organism-based, Canis lupus familiaris; details: in vivo

| SMILES | Ratio IC50 [2] | Ratio IC50 [4] | Ratio IC50 [6] | IP [7] [nM] | IP [9] [nM] | Vd [14] [L/kg] | half-life [19] [h] | solubility at 4 h [20] [µg/mL] | fraction unbound at 4 h, 2.5 µM [23] | Papp at 3 h, 1 µM [24] [×10⁻⁶ cm/s] | TDI (Cytochrome P450 3A4) | solubility at 4 h [25] [µg/mL] | Papp at 3 h, 1 µM [26] [×10⁻⁶ cm/s] | clearance [28] [mL/min/kg] | fraction unbound at 4 h, 2.5 µM [29] | also measured |
| --- | --- | --- | --- | --- | --- | --- | --- | --- | --- | --- | --- | --- | --- | --- | --- | --- |
| CC(C)n1c(C(=O)N(C)C)c2c(c(O)c1=O)C(=O)N(Cc1ccc(F)c(Cl)c1)CC2 | 1 | 2 | 1 | 6 | 53 |  |  |  |  |  |  |  |  |  |  | CLint scaled at 1 µM [1]: < 20 mL/min/kg; bioavailability [3]: 44%; bioavailability [5]: 29%; clearance [8]: 2.2 mL/min/kg; clearance [10]: 2.3 mL/min/kg |
| Cc1nnc(C(=O)NC(C)(C)c2nc(C(=O)NCc3ccc(F)cc3)c(O)c(=O)n2C)o1 |  |  |  | 9 | 53 |  |  |  |  |  |  |  |  |  |  |  |
| O=C1N[C@]2(CC[C@H]3C[C@H]32)n2c1c1c(c(O)c2=O)C(=O)N(Cc2ccc(F)c(Cl)c2)CC1 | 5 | 1 | 3 | 2.5 | 600 | 0.19 | 16 |  |  |  |  |  |  |  |  | AUC (Canis familiaris [11]): 47 µM·h; F (Canis familiaris [12]): 27%; bioavailability [13]: 29%; clearance [15]: 0.12 mL/min/kg; Vd [16]: 0.12 L/kg; AUC(0-inf) [17]: 189 µM·h; half-life [18]: 14 h |
| C[C@H](O)CN1C(=O)c2c3c(c(O)c(=O)n2[C@@]12CC[C@H]1C[C@H]12)C(=O)N(Cc1ccc(F)c(Cl)c1)CC3 | 1.5 | 1 | 1.5 | 2 | 67 | 0.6 | 5.9 | 58 (≈ 116 µM) | 0.025 | 22.9 | Not Active | 30 (≈ 59.8 µM) | 14.8 | 3 | 0.012 | AUC(0-inf) [21]: 10.5 µM·h; bioavailability [22]: 42%; AUC (Canis familiaris [27]): 11 µM·h |
| CN1C(=O)c2c3c(c(O)c(=O)n2[C@]12CC[C@@H]1C[C@@]12CO)C(=O)N(Cc1ccc(F)c(Cl)c1)CC3 | 1 | 1 | 1 | 3 | 32 | 0.4 |  | 30 (≈ 61.5 µM) | 0.02 | 8.4 | Not Active | 17 (≈ 34.8 µM) | 6.7 | 1.9 | 0.014 | AUC (Canis familiaris [30]): 8 µM·h; AUC(0-inf) [31]: 4.9 µM·h; half-life [32]: 5 h; bioavailability [33]: 26% |
